Each structure is given as a SMILES string. pIC50: −log10 of the molar value.

Data set [1] deals with T1, Xanthine dehydrogenase/oxidase (Bos taurus, UniProt P80457). In words: Inhibition of bovine xanthine oxidase using xanthine as substrate measured for 6 mins at 50 uM at 25 degC by spectrophotometry. As to conditions: cattle, 0.1 h; call rule not given here. In a few lines: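 Xanthine substrate, 25 °C, in 50 mM K₂HPO₄ buffer at pH 7.8. Xanthine was added as an 84.8 μg/mL solution in the same buffer; this is the added solution's concentration, not the final one. Test compounds were dissolved in DMSO and added at various concentrations.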

For data set [2], the target named is T1, Xanthine dehydrogenase/oxidase. In words: Inhibition of bovine xanthine oxidase using xanthine as substrate measured for 6 mins at 25 degC by spectrophotometry.
For data set [3] the target is unchanged. In words: Mixed-type inhibition of bovine xanthine oxidase using xanthine as substrate at 1.4 to 5.6 uM by Lineweaver-Burk plot. As to conditions: cattle.

T1 sequence (P80457 whole entry): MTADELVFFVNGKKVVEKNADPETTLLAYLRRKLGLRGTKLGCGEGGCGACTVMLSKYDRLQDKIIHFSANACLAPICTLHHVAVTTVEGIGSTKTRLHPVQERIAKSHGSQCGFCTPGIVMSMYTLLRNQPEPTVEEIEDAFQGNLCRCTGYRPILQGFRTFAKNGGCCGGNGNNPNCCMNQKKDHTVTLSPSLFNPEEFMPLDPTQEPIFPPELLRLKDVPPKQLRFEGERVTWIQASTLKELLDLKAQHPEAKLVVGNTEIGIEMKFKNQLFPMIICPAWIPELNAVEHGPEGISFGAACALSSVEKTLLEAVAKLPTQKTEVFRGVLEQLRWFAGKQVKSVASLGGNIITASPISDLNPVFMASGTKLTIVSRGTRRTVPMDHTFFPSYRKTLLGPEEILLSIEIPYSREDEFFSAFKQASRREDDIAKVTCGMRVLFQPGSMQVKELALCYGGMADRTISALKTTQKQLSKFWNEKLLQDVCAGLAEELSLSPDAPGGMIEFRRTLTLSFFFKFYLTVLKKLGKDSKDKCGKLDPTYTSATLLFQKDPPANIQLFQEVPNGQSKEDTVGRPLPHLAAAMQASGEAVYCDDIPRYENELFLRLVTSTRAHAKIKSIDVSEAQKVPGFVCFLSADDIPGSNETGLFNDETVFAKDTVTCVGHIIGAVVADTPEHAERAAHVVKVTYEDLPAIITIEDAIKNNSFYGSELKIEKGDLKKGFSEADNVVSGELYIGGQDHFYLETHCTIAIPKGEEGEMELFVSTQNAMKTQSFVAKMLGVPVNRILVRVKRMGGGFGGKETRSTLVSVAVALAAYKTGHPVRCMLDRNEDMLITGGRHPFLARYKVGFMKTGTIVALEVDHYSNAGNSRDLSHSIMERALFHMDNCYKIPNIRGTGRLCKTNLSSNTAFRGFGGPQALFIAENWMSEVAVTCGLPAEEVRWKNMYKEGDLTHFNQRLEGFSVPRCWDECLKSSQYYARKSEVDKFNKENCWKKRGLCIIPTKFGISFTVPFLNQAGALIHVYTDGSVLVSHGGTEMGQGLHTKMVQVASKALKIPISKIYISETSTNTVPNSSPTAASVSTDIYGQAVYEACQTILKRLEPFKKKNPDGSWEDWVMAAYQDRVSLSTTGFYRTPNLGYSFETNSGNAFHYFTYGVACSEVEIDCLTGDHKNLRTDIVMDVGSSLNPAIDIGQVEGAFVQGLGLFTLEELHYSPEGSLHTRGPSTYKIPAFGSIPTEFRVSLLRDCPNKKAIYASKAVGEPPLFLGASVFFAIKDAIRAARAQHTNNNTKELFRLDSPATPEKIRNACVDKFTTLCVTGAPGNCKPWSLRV

In turn, `C[N+](C)(Cc1cc(O)c2c(c1)C(=O)c1cccc(O)c1C2=O)c1ccccc1` yielded an inhibition at 50 µM in data set [1] of less than 10%. `CC(=O)OC[C@H]1OC(OC(C)=O)[C@H](NC(=O)c2cc(O)c3c(c2)C(=O)c2cccc(O)c2C3=O)[C@H](OC(C)=O)[C@@H]1OC(C)=O` (stereo not given in full) gave an inhibition at 50 µM in data set [1] of 7.2%.

Molecule `COc1cccc2c1C(=O)c1c(OC)cc(C[N+](C)(C)c3ccccc3)cc1C2=O` had an inhibition at 50 µM in data set [1] of less than 10%. Turning to `COc1cccc2c1C(=O)c1c(OC)cc(C[N+](C)(C)C)cc1C2=O`, the inhibition at 50 µM in data set [1] is less than 10%. The molecule `COc1cccc2c1C(=O)c1c(OC)cc(CCl)cc1C2=O` registered an inhibition at 50 µM in data set [1] of 14.3%.

On to `O=C1c2cccc(O)c2C(=O)c2c(O)cc(C[n+]3ccccc3)cc21`, for which the inhibition at 50 µM in data set [1] is less than 10%. For `CC(=O)OC[C@H]1OC(OC(C)=O)[C@H](/N=C/c2cc(O)c3c(c2)C(=O)c2cccc(O)c2C3=O)[C@H](OC(C)=O)[C@@H]1OC(C)=O` (stereo not given in full), at 50 µM the inhibition in data set [1] was 93.4%. This molecule had a pIC50 in data set [2] of 5.07. For the molecule `COc1cccc2c1C(=O)c1c(OC)cc(/C=N/O)cc1C2=O`, in data set [1], the inhibition at 50 µM was less than 10%. For the molecule `C[N+](C)(C)Cc1cc(O)c2c(c1)C(=O)c1cccc(O)c1C2=O`, the inhibition at 50 µM in data set [1] came out at 68.8%. In data set [2], the negative logarithm of the IC50 (pIC50) is 4.73. Turning to `COc1cccc2c1C(=O)c1c(OC)cc(C[n+]3ccccc3)cc1C2=O`, the inhibition at 50 µM in data set [1] is less than 10%. The molecule `COc1cccc2c1C(=O)c1c(OC)cc(C=O)cc1C2=O` returned an inhibition at 50 µM in data set [1] of 36.5%.

Turning to `COc1cccc2c1C(=O)c1c(OC)cc(CO)cc1C2=O`, in data set [1], the inhibition at 50 µM came out at 9.77%. `O=C(O)c1cc(O)c2c(c1)C(=O)c1cccc(O)c1C2=O` [RHEIN] returned an inhibition at 50 µM in data set [1] of 3.63%. With `O=C1c2cccc(O)c2C(=O)c2c(O)cc(/C=N/c3ccccc3)cc21`, at 50 µM the inhibition in data set [1] was 94.5%. This molecule gave a negative-log IC50 (pIC50) in data set [2] of 5.41. As to `COc1cccc2c1C(=O)c1c(OC)cc(/C=N/N)cc1C2=O`, the inhibition at 50 µM in data set [1] was less than 10%. On the same count and under the same terms, as for `O=C1c2cccc(O)c2C(=O)c2c(O)cc(CO)cc21` [ALOE-EMODIN], the figure is 22.5%. As to `COc1cccc2c1C(=O)c1c(OC)cc(/C=N/c3ccccc3)cc1C2=O`, at 50 µM the inhibition in data set [1] was 17.5%.

Turning to `O=Cc1cc(O)c2c(c1)C(=O)c1cccc(O)c1C2=O`, in data set [1], at 50 µM the inhibition was 93.3%. For the same molecule, the “inhibition (INH)” value is recorded as “Active” in data set [3] and “Dose-dependent effect” in data set [2] (cattle, 0.1 h). In data set [2], this molecule showed a pIC50 of 5.55. In turn, `O=C1c2cccc(O)c2C(=O)c2c(O)cc(CCl)cc21` registered an inhibition at 50 µM in data set [1] of 18.4%.

As a reminder, the inhibition is the drop in the measured response relative to a control, in per cent. A lower inhibition goes with a weak effect. Broadly, the pIC50 is the negative decadic logarithm of the IC50, by convention in mol/L. Low readings indicate a high IC50, high ones a low IC50.

These data come from ChEMBL document CHEMBL3120144, “Design, synthesis and molecular modeling of aloe-emodin derivatives as potent xanthine oxidase inhibitors” (Eur J Med Chem, 2014).
